Calls of active or inactive are those of the source. The rule behind the calls is not given here.
Assays:
[1] = biological target: T1, Heat shock protein HSP 90-alpha (Homo sapiens, UniProt P07900); test: Binding affinity to recombinant human HSP90 alpha by Surface plasmon resonance analysis
HeLa [2] = test: Antiproliferative activity against human HeLa cells after 48 hrs by MTT assay; type: functional, cell-based
How it was run: (§1)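 Cells grown in DMEM (HeLa) or RPMI 1640 (Jurkat) with 10% FBS at 37 °C and 5% CO2. Seeded at 1 × 10^4 cells/well the day before, then exposed 48 h to 10−150 μM compound (final DMSO ≤0.15% v/v), with vehicle and etoposide controls. MTT read at 550 nm; IC50 from dose–response curves versus controls; mean ± SD, ≥3 experiments in duplicate.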

Jurkat = test: Antiproliferative activity against human Jurkat cells after 48 hrs by MTT assay; type: functional, cell-based; how it was run: as §1
PBMC = test: Cytotoxicity against human PBMC up to 100 uM after 48 hrs by trypan blue exclusion assay; type: cell-based
HeLa [3] = test: Cell cycle arrest in human HeLa cells assessed as accumulation at G2/M phase at 10 to 20 uM after 48 hrs by propidium iodide staining based flow cytometry; type: functional
How it was run: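 HeLa cells in DMEM with 10% FBS at 37 °C, 5% CO2, exposed to 10 or 20 μM for 48 h, DMSO vehicle (final ≤0.15%). Permeabilized cells stained with propidium iodide and analyzed by flow cytometry, 5000 events per sample. Percentages in hypodiploid, G0/G1, S and G2/M are given minus control values. Mean ± SD of three experiments run in duplicate.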

[4] = biological target: T1, Heat shock protein HSP 90-alpha; test: Inhibition of HSP90 alpha in human HeLa cells assessed as effect on CDC2/p34 phosphorylation at Thr161 residue at 10 uM after 48 hrs by Western blot analysis relative to GAPDH (reference value: 1); type: cell-based
[5] = biological target: T1, Heat shock protein HSP 90-alpha; test: Inhibition of HSP90 alpha in human HeLa cells assessed as effect on CDC2/p34 phosphorylation at Thr161 residue at 20 uM after 48 hrs by Western blot analysis relative to GAPDH (reference value: 1); type: cell-based
HeLa [6] = test: Effect on total Cdc2 expression in human HeLa cells at 10 uM after 48 hrs by Western blot analysis relative to GAPDH (reference value: 1); type: ADME, cell-based
HeLa [7] = test: Effect on total Cdc2 expression in human HeLa cells at 20 uM after 48 hrs by Western blot analysis relative to GAPDH (reference value: 1); type: ADME, cell-based
[8] = biological target: T1, Heat shock protein HSP 90-alpha; test: Inhibition of HSP90 alpha in human HeLa cells assessed as effect on HSP90 expression at 10 uM after 48 hrs by Western blot analysis relative to alpha-tubulin (reference value: 1); type: cell-based
[9] = biological target: T1, Heat shock protein HSP 90-alpha; test: Inhibition of HSP90 alpha in human HeLa cells assessed as effect on HSP90 expression at 20 uM after 48 hrs by Western blot analysis relative to alpha-tubulin (reference value: 1); type: cell-based
[10] = biological target: T1, Heat shock protein HSP 90-alpha; test: Inhibition of HSP90 alpha in human HeLa cells assessed as effect on HSP70 expression at 10 uM after 48 hrs by Western blot analysis relative to alpha-tubulin (reference value: 1); type: cell-based
[11] = biological target: T1, Heat shock protein HSP 90-alpha; test: Inhibition of HSP90 alpha in human HeLa cells assessed as effect on HSP70 expression at 20 uM after 48 hrs by Western blot analysis relative to alpha-tubulin (reference value: 1); type: cell-based
[12] = biological target: T1, Heat shock protein HSP 90-alpha; test: Inhibition of HSP90 alpha in human HeLa cells assessed as effect on EGFR expression at 10 uM after 48 hrs by Western blot analysis relative to GAPDH (reference value: 1); type: cell-based
[13] = biological target: T1, Heat shock protein HSP 90-alpha; test: Inhibition of HSP90 alpha in human HeLa cells assessed as effect on EGFR expression at 20 uM after 48 hrs by Western blot analysis relative to GAPDH (reference value: 1); type: cell-based
[14] = biological target: T1, Heat shock protein HSP 90-alpha; test: Inhibition of HSP90 alpha in human HeLa cells assessed as effect on AKT phosphorylation at 10 uM after 48 hrs by Western blot analysis relative to GAPDH (reference value: 1); type: cell-based
HeLa [15] = test: Effect on total AKT expression in human HeLa cells at 10 uM after 48 hrs by Western blot analysis relative to GAPDH (reference value: 1); type: ADME, cell-based
HeLa [16] = test: Effect on total AKT expression in human HeLa cells at 20 uM after 48 hrs by Western blot analysis relative to GAPDH (reference value: 1); type: ADME, cell-based
[17] = biological target: T1, Heat shock protein HSP 90-alpha; test: Inhibition of HSP90 alpha in human HeLa cells assessed as effect on Cyclin A expression at 10 uM after 48 hrs by Western blot analysis relative to GAPDH (reference value: 1); type: cell-based
[18] = biological target: T1, Heat shock protein HSP 90-alpha; test: Inhibition of HSP90 alpha in human HeLa cells assessed as effect on Cyclin A expression at 20 uM after 48 hrs by Western blot analysis relative to GAPDH (reference value: 1); type: cell-based
[19] = biological target: T1, Heat shock protein HSP 90-alpha; test: Inhibition of HSP90 alpha in human HeLa cells assessed as effect on ERK1 phosphorylation at 10 uM after 48 hrs by Western blot analysis relative to GAPDH (reference value: 1); type: cell-based
[20] = biological target: T1, Heat shock protein HSP 90-alpha; test: Inhibition of HSP90 alpha in human HeLa cells assessed as effect on ERK1 phosphorylation at 20 uM after 48 hrs by Western blot analysis relative to GAPDH (reference value: 1); type: cell-based
HeLa [21] = test: Effect on total ERK1 expression in human HeLa cells at 10 uM after 48 hrs by Western blot analysis relative to GAPDH (reference value: 1); type: ADME, cell-based
HeLa [22] = test: Effect on total ERK1 expression in human HeLa cells at 20 uM after 48 hrs by Western blot analysis relative to GAPDH (reference value: 1); type: ADME, cell-based

CC1=C2C[C@]3(C)C(=O)C[C@@H](C(C)(C)O)[C@H]3C/C=C(/C)[C@@H]2CC1=O
Kd ([1]; read-out: Kd): 0.0153 µM | IC50 (HeLa [2]): > 20 µM | IC50 (Jurkat): > 20 µM | Activity (PBMC): Non-Toxic | Activity (HeLa [3]): Active | fold change (FC) [4]: 0.2 | fold change (FC) [5]: 0.1 | fold change (FC) (HeLa [6]): 1.8 | fold change (FC) (HeLa [7]): 1.5 | fold change (FC) [8]: 1.4 | fold change (FC) [9]: 1.3 | fold change (FC) [10]: 1 | fold change (FC) [11]: 0.8 | fold change (FC) [12]: 1.3 | fold change (FC) [13]: 1.4 | fold change (FC) [14]: 0.3 | fold change (FC) (HeLa [15]): 1 | fold change (FC) (HeLa [16]): 1 | fold change (FC) [17]: 1 | fold change (FC) [18]: 1.2 | fold change (FC) [19]: 0.5 | fold change (FC) [20]: 0.3 | fold change (FC) (HeLa [21]): 1.2 | fold change (FC) (HeLa [22]): 1.2

CC1=C2C[C@]3(C)C(=O)C=C(C(C)C)[C@H]3C/C=C(/C)[C@@H]2CC1=O
Kd ([1]; read-out: Kd): 1.74 µM | IC50 (HeLa [2]): > 20 µM | IC50 (Jurkat): > 20 µM

CC(C)[C@@H]1CC(=O)[C@@]2(C)/C=C3\C(CC[C@@]3(C)O)[C@]3(C)O[C@@H]3CC12 (stereo partly specified)
Kd ([1]; read-out: Kd): 0.045 µM | IC50 (HeLa [2]): > 20 µM | IC50 (Jurkat): > 20 µM

CC1=C2C[C@]3(C)C(=O)C=C(C(C)C)C3CC(O)/C(C)=C\2CC1=O (stereo partly specified)
Kd [1]: Not Active | IC50 (HeLa [2]): > 20 µM | IC50 (Jurkat): > 20 µM

C=C1CC[C@@H]2[C@H]1C[C@]1(C)CC[C@@H](C(C)C)[C@H]1C[C@H]1O[C@@]21C
Kd ([1]; read-out: Kd): 0.13 µM | IC50 (HeLa [2]): > 20 µM | IC50 (Jurkat): > 20 µM

CC1=CCC23OC4(C[C@]2(C)C(=O)C=C3C(C)C)[C@H](C)C(=O)C[C@@H]14 (stereo partly specified)
Kd ([1]; read-out: Kd): 0.217 µM | IC50 (HeLa [2]): > 20 µM | IC50 (Jurkat): > 20 µM

C=C1CC[C@H]2/C(C)=C\C[C@@H]3[C@H](C(C)C)CC(=O)[C@@]3(C)C[C@@H]12
Kd ([1]; read-out: Kd): 0.401 µM | IC50 (HeLa [2]): > 20 µM | IC50 (Jurkat): > 20 µM

C/C1=C/C[C@@H]2[C@H](C(C)C)CC(=O)[C@@]2(C)/C=C2/C(C)CCC12 (stereo partly specified)
Kd ([1]; read-out: Kd): 0.0205 µM | IC50 (HeLa [2]): > 20 µM | IC50 (Jurkat): > 20 µM

CC1=C2C[C@@]3(C)O[C@@](C)([C@@H]2CC1=O)[C@H]1CC(=O)[C@@](C(C)C)(CC3=O)O1
Kd ([1]; read-out: Kd): 0.12 µM | IC50 (HeLa [2]): > 20 µM | IC50 (Jurkat): > 20 µM

CC1=C2C[C@]3(C)C(=O)C[C@@H](C(C)C)[C@H]3C/C=C(/C)[C@@H]2CC1=O [HYPOESTENONE]
Kd ([1]; read-out: Kd): 1 µM | IC50 (HeLa [2]): > 20 µM | IC50 (Jurkat): > 20 µM

CC1=C2C[C@]3(C)C(=O)C=C(C(C)C)[C@H]3C[C@H]3O[C@@]3(C)[C@@H]2CC1=O
Kd [1]: Not Active | IC50 (HeLa [2]): > 20 µM | IC50 (Jurkat): > 20 µM

CC1=C2C[C@]3(C)C(=O)C[C@@H](C(C)C)[C@H]3C[C@H]3O[C@@]3(C)[C@@H]2CC1=O
Kd [1]: Not Active | IC50 (HeLa [2]): > 20 µM | IC50 (Jurkat): > 20 µM

CC(=O)O[C@H]1C[C@@](O)(C(C)C)[C@H]2C/C=C(/C)[C@@H]3CC(=O)C(C)=C3C[C@]12C
Kd [1]: Not Active | IC50 (HeLa [2]): > 20 µM | IC50 (Jurkat): > 20 µM

CC1=C2C[C@]3(C)CC[C@@H](C(C)C)[C@H]3C/C=C(/C)[C@@H]2CC1=O
Kd ([1]; read-out: Kd): 0.028 µM | IC50 (HeLa [2]): > 20 µM | IC50 (Jurkat): > 20 µM

C/C1=C/C[C@@H]2[C@H](C(C)C)CC[C@@]2(C)CC23OC2(C)CC[C@@H]13 (stereo partly specified)
Kd [1]: Not Active | IC50 (HeLa [2]): > 20 µM | IC50 (Jurkat): > 20 µM
